Screens (PubChem BioAssay)
The full list was thinned out, with hits kept by preference.
INS promoter act – activators of insulin promoter-driven GFP, primary screen, imaging, TRM-6 cells (human fetal islet line), eGFP reporter, cell count | hit rate 0.81% among 130,000 | AID 1296, 2008 | plate-scaled: unstimulated 0, stimulated control 100 | activation, % at 2 µM;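 active = activation at 2 µM above a set limit, confirmed on inspection of the cell images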;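 also: share of cells whose green reporter signal exceeds an intensity cutoff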
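test system = TRM-6 insulin promoter–eGFP reporter cells | benchmarks = stimulated versus unstimulated wells as plate controls | read-out basis = percent cells above green-intensity threshold, converted to percent activation versus plate controls | detection = fixed-cell fluorescence microscopy, eGFP plus Hoechst | incubation = tamoxifen pre-incubation 15 h overnight, then compound exposure 48 h at 37 °C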
Numbers without * were called inactive.

SMILES	INS promoter act
COc1ccc(/C=C/C2=NN(C)C(=O)CC2)cc1	-85
CCOC(=O)COc1c(C=O)cc(Br)cc1OC	7
Cc1ccc(S(=O)(=O)Oc2ccccc2/C=N/NC(N)=S)cc1	103*
CC(=O)c1cc(C)ccc1OC(=O)c1cccnc1	3
C=CCNc1nc(NCCN2CCOCC2)nc(N2CCOCC2)n1	493*
COc1cccc(C(=O)Nc2cccc(C(=O)NCC(C)C)c2)c1	1
COc1ccc(OCC(=O)OC2CCN(C)CC2)cc1	4
CCCCCCCCC(=O)N/N=C(\C)c1ccc(O)cc1O	-8
COc1cc(C(=O)NCc2nnc(SCC(=O)Nc3nc4ccccc4s3)o2)cc(OC)c1OC	4
O=C(NC1CCCc2ccccc21)C1CCN(S(=O)(=O)c2cnc[nH]2)CC1 (configuration not stated)	156
COc1ccccc1OCC(=O)Nc1ccc(N2CCCCC2)cc1	-9
CSc1ccc(CNc2ccc(C)c(C)c2)cc1	0
CCCC(C)C(=O)NCc1ccc2c(c1)OCO2 (configuration not stated)	3
NCC(O)CN(c1ccccc1)c1ccccc1 (configuration not stated)	8
CCN(CC)C(=O)/C(=C/c1ccc(F)cc1)NC(C)=O	-3
COc1cc2c3nnc(-c4ccccc4)c-3cn(Cc3ccc(F)cc3)c2cc1OC	6
CC[n+]1c(/C=C/N(C)c2ccccc2)oc2ccc(F)cc21	6
Cc1cc(NCCO)nc(-n2nc(C)cc2C)n1	-79
O=C(COC(=O)CCC1CCCC1)Nc1ccc(Cl)cn1	0
CN1\C(=C/C=C/C=C/C=[N+](C)C)C(C)(C)c2ccccc21	567*
COc1cccc(N(Cc2nnc3n2CCCCC3)C(=O)Nc2ccccc2)c1	8
Cc1ccc(NCCc2ccc(C)nc2)cc1	-75
CCOc1ncccc1C(=O)N(C)CC1COc2ccccc2O1 (configuration not stated)	8
CCOc1ccccc1N(CC(=O)Nc1cc(OC)ccc1OC)S(C)(=O)=O	-4
COc1ccc(/C(C)=N\NS(=O)(=O)c2ccccc2)cc1OC	8
SMILES	INS promoter act
CCOC(=O)CC1C(=O)NCCN1S(=O)(=O)c1ccccc1 (configuration not stated)	-6
CC(C)(C)NC(=O)c1ccncc1	10
COc1cc(NC2=CC(=O)CC(C)(C)C2)cc(OC)c1OC	-8
COCCn1cnnc1SCC(=O)Nc1ccc(Br)cc1F	0
CCCn1cc(NC(=O)c2cc3n(n2)C(C(F)(F)F)CC(c2ccccc2)N3)cn1 (configuration not stated)	431*
O=C(COC(=O)c1ccc(CO)cc1)NCc1cccs1	-7
O=C1N/C(=C/c2ccc(N3CCOCC3)cc2)C(=O)N1Cc1ccc(F)cc1	-8
O=C(Nc1nccc(-c2cccs2)n1)c1ccccc1Cl	-3
Cc1ccccc1/C=N/Nc1ccnc2cc(Cl)ccc12	-80
COc1cc(OC)c(C(=O)NNC(=S)NC2CCCCC2)cc1OC	8
COCCCNc1ncnc2c1[nH]c1ccccc12	5
CS(=O)(=O)N1CCN(C(=O)c2cc(-c3ccccc3)nc3ccccc23)CC1	9
CC(=O)Nc1ccc(OC(=O)c2cccnc2)cc1	3
O=C(N1CCCCCC1)N1CCN(S(=O)(=O)N2CCCCC2)CC1	0
CCCn1c(SCC(=O)c2cc(C)ccc2C)n[nH]c1=O	100*
COC(=O)c1sccc1NC(=O)Cc1ccc(Br)cc1	-3
S=C(Nc1cccc(Cl)c1)N1CCN(Cc2ccccc2)CC1	-3
O=S(=O)(NCc1ccccc1)c1ccc(S(=O)(=O)N(Cc2ccccn2)C2CCCC2)cc1	10
Cc1ccc(NC(=O)c2ccncc2)cc1[N+](=O)[O-]	2
CC(=O)c1cc2c(cc1NC(=O)CN1CCN(c3ccc(F)cc3)CC1)OCO2	0
O=C(Cn1c(C(F)(F)F)nc2ccccc21)c1ccc(F)cc1	84*
CC(=O)Nc1cccc(NC(=O)CSc2nnnn2C(C)C)c1	3
CC1SC(c2cccc(Cl)c2)NC1=O (configuration not stated)	7
Cc1ccc(-n2c(Cl)c(Cl)nc(Cl)c2=O)cc1	233*
Cc1sc2nc(CN(C(=O)NC3CCCCC3)C3CCCCC3)[nH]c(=O)c2c1C	363
SMILES	INS promoter act
CCC(=O)n1nc(-c2ccc(OC)cc2)nc1SC	-89
O=S(=O)(c1ccc(Oc2ccc(Br)cc2F)nc1)N1CCCCC1	-40
COc1cccc(NC(=O)CN(c2cccc(F)c2)S(C)(=O)=O)c1	444*
O=c1cc(-c2ccccc2)nc(N2CCN(Cc3ccc4c(c3)OCO4)CC2)[nH]1	730*
CCC(=O)Oc1c(-c2ccccc2)c2nc3ccccc3nc2c2ccccc12	376
COc1ccc(C2CC(c3ccc(OC)cc3)n3nc(NC(=O)c4cccs4)nc3N2)cc1 (configuration not stated)	-9
CC1CCCC(C)N1C(=O)C1CCCCC1 (configuration not stated)	-7
CN1C=CC2=C(C#N)C(N)C(C#N)(C#N)[C@H](c3ccccc3)[C@H]2C1 (some centres not stated)	300*
CCCN1C(=O)c2ccc(C(=O)NCc3ccco3)cc2C1=O	-43
Cc1csc(NC(=O)CS(=O)(=O)c2ccccc2)n1	-71
CC(=O)Nc1cc(-c2ccc(Cl)cc2)nn1-c1ccccc1	-71
Cc1nn(C)c(C)c1/C=N/N=C1\CCC2C3CCc4cc(O)ccc4C3CCC12C (configuration not stated)	91*
O=C(COC(=O)CCc1c[nH]c2ccccc12)NCc1ccc(Cl)cc1	-9
Cc1ccc(-c2n[nH]c(=S)n2/N=C/c2c(C)nn(-c3ccccc3)c2C)cc1	-7
COc1cc(C2NC(=O)C(C#N)=C(S)N2c2ccccc2)ccc1OC(C)C (configuration not stated)	192
CCOC(=O)C1=C(N)OC(CCl)=C(C#N)C1c1ccsc1 (configuration not stated)	0
CN(C)c1ccc(/C=C/C=C2/SC(=S)N(c3ccccc3)C2=O)cc1	296*
C=C1C(O)C[C@H]2C(=C)CCC3[C@H](OC(=O)[C@]3(O)CO)[C@@H]12 (some centres not stated)	275*
CCOC(=O)N1CCC(NC(=O)c2cn(-c3ccc(OC)cc3)c(=O)c3ccccc23)CC1	-9
O=C(Nc1cc(Cl)cc(Cl)c1)c1cccc(OC(F)F)c1	4
O=C(NCCCn1ccnc1)C(=O)NCC1OCCN1S(=O)(=O)c1ccc(Br)cc1 (configuration not stated)	0
CCOC(=O)c1c(NC(=O)CN2CCOCC2)sc(C(=O)NC)c1C	-7
O=C(Nc1ccc(Br)cc1)c1ccc(Br)c(S(=O)(=O)Nc2cccnc2)c1	3
COC(=O)c1ccccc1N1C(=O)C2C(C1=O)[C@H]1C=C[C@@H]2C1 (some centres not stated)	-75
O=C(CSc1nc2ccsc2c(=O)n1Cc1ccc(C(=O)O)cc1)NCC1CCCO1 (configuration not stated)	6
COC(=O)c1c(NC(=O)c2nn(C)cc2Cl)sc2c1CCCC2	3
COc1ccc(CN(C)CC(=O)Nc2cc3oc4ccccc4c3cc2OC)c(OC)c1	0
CCOC(=O)c1cc(C)n(CCCN2CCOCC2)c1C	86*
C=CCn1c(=O)c2ccccc2n2c(SCC(N)=O)nnc12	9
OC(CN1CCN(c2ccccn2)CC1)Cn1c2ccccc2c2ccccc21 (configuration not stated)	-7
